# Measurements collected from several papers.
# Protocols differ between the studies behind these lines.
# Target: Cyclin-dependent kinase 18 (CDK18, Homo sapiens, UniProt Q07002)
Compound,observed,method,concentration,remaining binding
Cc1cnc(Nc2ccc(C(=O)N3CCC(N4CCCC4)CC3)cc2)nc1-c1cc2ccccc2s1,binding,competition with immobilised ligand,1 µM,100%
O=c1nc(-c2ccccn2)sc2ccccc12,binding,competition with immobilised ligand,1 µM,94%
COc1ncc2cc3ccccc3nc2c1C#N,cell-free assay,competition with immobilised ligand,5 µM,90%
CN(C)C(=O)Cn1cc(-c2nc(C3(c4ccc(-c5cnc(N)nc5)cc4)CC3)no2)cn1,cell-free assay,competition with immobilised ligand,1 µM,83%
CCN1CCN(Cc2ccc(C(=O)Nc3ccc(C)c(Oc4ccc5c(c4)CC(=O)N5)c3)cc2C(F)(F)F)CC1,binding,competition with immobilised ligand,1 µM,100%
CCC(=N\O)/C(C)=C/c1ccc(F)cc1,cell-free assay,competition with immobilised ligand,1 µM,89%
CC1CCCN1c1nccc(-c2cnn3ncccc23)n1 (stereo not shown),binding,,1 µM,100%
O=C(NCCCN1CCOCC1)c1ccc(Nc2nccc(-c3cc4ccccc4s3)n2)cc1,binding,competition with immobilised ligand,1 µM,99%
C[C@H]1CCN(c2nccc(-c3cnn4ncccc34)n2)C1,binding,,1 µM,100%
O=C(Nc1c[nH]nc1C(=O)NC1CCNCC1)c1cc(F)cc(F)c1,binding,competition with immobilised ligand,1 µM,78%
C=CC(=O)N1CCC(C(=O)NCC(=O)N2CCN(c3nc(-c4cnc(N)nc4C(F)F)nc(N4CCOCC4)n3)CC2)CC1,binding,competition with immobilised ligand,1 µM,95%
O=C(NCCCN1CCOCC1)c1ccc(Nc2ncc(Cl)c(-c3ccc(Cl)s3)n2)cc1,binding,competition with immobilised ligand,1 µM,70%
CN1CCN(c2ccc(Nc3nccc(-c4cccc([N+](=O)[O-])c4)n3)cc2C(F)(F)F)CC1,binding,,10 µM,56%
c1cnn2ncc(-c3ccnc(N4CCC45COC5)n3)c2c1,binding,,1 µM,98%
FC(F)(F)Oc1cccc(-c2cnc3ccc(-c4ccncc4)nn23)c1,cell-free assay,competition with immobilised ligand,5 µM,46%
N[C@@H]1CCN(c2nccc(-c3cnn4ncccc34)n2)C1,binding,,1 µM,100%
O=C(Nc1ccc(Oc2ccc(F)cc2)cc1)N1CCc2ncccc2[C@H]1c1ccc(F)cc1,cell-free assay,competition with immobilised ligand,1 µM,98%
COc1cnc(Nc2cccc(S(N)(=O)=O)c2)nc1N1CCN(c2ccccc2)C(=O)C1,binding,competition with immobilised ligand,1 µM,100%
CN(c1ccnc(CNc2nc(Nc3ccc4c(c3)CC(=O)N4)ncc2C(F)(F)F)n1)S(C)(=O)=O,cell-free assay,competition with immobilised ligand,1 µM,100%
Cc1cnn2ncc(-c3ccnc(N(C)C)n3)c2c1,binding,,1 µM,100%
O=C1CCc2cc(Nc3cc(OC4CCOCC4)c([N+](=O)[O-])cc3Cl)ccc2N1,cell-free assay,competition with immobilised ligand,1 µM,100%
CN(C)c1nccc(-c2cnc3ncccn23)n1,binding,,1 µM,100%
